Publication PMC9477609 (Journal of Molecular Liquids, 2022)
Values after ≈ are worked out from the molar mass of the structure shown.

Key:
[1] = water solubility of neat and equilibrated powders; format: physicochemical; settings: for water solubility: neat and solvent-equilibrated dry powders
parasitic proliferation = settings: cited from earlier work
hepatitis C virus = settings: cited from earlier work
MCF-7 = settings: read-out: cell proliferation inhibitor IC50; MCF-7 ref 5; cited from earlier work
[2] = in water, PBS (pH 7.4), SGF and SIF; no reference given; cited from earlier work
MDA-MB-231 = settings: human breast cancer cell lines (MDA-MB-231) ref 5; cited from earlier work
[3] = apparent thermodynamic analysis: dissolution Gibbs free energy; format: physicochemical
Method in brief: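 Excess solid was added to the pure solvent, vortexed and sonicated, then shaken for 24 h at 300 rpm at each temperature from 298.15 to 323.15 K. Samples were centrifuged for 20 min at 8000 rpm and 25 °C. Supernatant was diluted in MeOH/water 8:2 and read by absorbance at 330 nm against a 5–35 µg/mL calibration. Mole fraction solubility was the mean of triplicates. Dissolution thermodynamics came from Van't Hoff analysis.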

snails = settings: cited from earlier work
[4] = cited from earlier work

Structure (SMILES): O=C(Nc1ccc([N+](=O)[O-])cc1Cl)c1cc(Cl)ccc1O [niclosamide, N-(2′-chloro-4′-nitrophenyl)-5-chlorosalicylamide]
- solubility ([1]; water): 20.76 ± 0.099 µg/mL (≈ 63.5 µM)
- parasitic proliferation inhibitor MIC50 (parasitic proliferation): 200–250 nM/L
- hepatitis C virus replication inhibitor (hepatitis C virus): 0.16 µM/L
- IC50 (MCF-7): 1060 nM
- aqueous solubility [2]: 6 to 20 µg/mL
- apoptosis inducer, concentration (MDA-MB-231): 1–10 µM/L
- ΔdisG, dissolution Gibbs free energy ([3]; 1-butanol, 298.15 K): -0.48423 kcal/mol
- ΔdisG, dissolution Gibbs free energy ([3]; 1-butanol, 303.15 K): -0.48341 kcal/mol
- ΔdisG, dissolution Gibbs free energy ([3]; 1-butanol, 308.15 K): -0.48255 kcal/mol
- ΔdisG, dissolution Gibbs free energy ([3]; 1-butanol, 313.15 K): -0.48176 kcal/mol
- ΔdisG, dissolution Gibbs free energy ([3]; 1-butanol, 318.15 K): -0.48088 kcal/mol
- ΔdisG, dissolution Gibbs free energy ([3]; 1-butanol, 323.15 K): -0.48009 kcal/mol
- ΔdisG, dissolution Gibbs free energy ([3]; 2-propanol, 298.15 K): -0.09434 kcal/mol
- ΔdisG, dissolution Gibbs free energy ([3]; 2-propanol, 303.15 K): -0.09015 kcal/mol
- ΔdisG, dissolution Gibbs free energy ([3]; 2-propanol, 308.15 K): -0.08597 kcal/mol
- ΔdisG, dissolution Gibbs free energy ([3]; 2-propanol, 313.15 K): -0.08179 kcal/mol
- ΔdisG, dissolution Gibbs free energy ([3]; 2-propanol, 318.15 K): -0.07763 kcal/mol
- ΔdisG, dissolution Gibbs free energy ([3]; 2-propanol, 323.15 K): -0.07345 kcal/mol
- ΔdisG, dissolution Gibbs free energy ([3]; DMSO, 298.15 K): 0.1837 kcal/mol
- ΔdisG, dissolution Gibbs free energy ([3]; DMSO, 303.15 K): 0.1905 kcal/mol
- ΔdisG, dissolution Gibbs free energy ([3]; DMSO, 308.15 K): 0.1973 kcal/mol
- ΔdisG, dissolution Gibbs free energy ([3]; DMSO, 313.15 K): 0.2041 kcal/mol
- ΔdisG, dissolution Gibbs free energy ([3]; DMSO, 318.15 K): 0.2109 kcal/mol
- ΔdisG, dissolution Gibbs free energy ([3]; DMSO, 323.15 K): 0.2177 kcal/mol
- ΔdisG, dissolution Gibbs free energy ([3]; Ethanol, 298.15 K): 0.3086 kcal/mol
- ΔdisG, dissolution Gibbs free energy ([3]; Ethanol, 303.15 K): 0.31637 kcal/mol
- ΔdisG, dissolution Gibbs free energy ([3]; Ethanol, 308.15 K): 0.32414 kcal/mol
- ΔdisG, dissolution Gibbs free energy ([3]; Ethanol, 313.15 K): 0.33191 kcal/mol
- ΔdisG, dissolution Gibbs free energy ([3]; Ethanol, 318.15 K): 0.33967 kcal/mol
- ΔdisG, dissolution Gibbs free energy ([3]; Ethanol, 323.15 K): 0.34744 kcal/mol
- ΔdisG, dissolution Gibbs free energy ([3]; Methanol, 298.15 K): 1.3769 kcal/mol
- ΔdisG, dissolution Gibbs free energy ([3]; Methanol, 303.15 K): 1.3941 kcal/mol
- ΔdisG, dissolution Gibbs free energy ([3]; Methanol, 308.15 K): 1.4113 kcal/mol
- ΔdisG, dissolution Gibbs free energy ([3]; Methanol, 313.15 K): 1.4285 kcal/mol
- ΔdisG, dissolution Gibbs free energy ([3]; Methanol, 318.15 K): 1.4457 kcal/mol
- ΔdisG, dissolution Gibbs free energy ([3]; Methanol, 323.15 K): 1.463 kcal/mol
- ΔdisG, dissolution Gibbs free energy ([3]; PEG-200, 298.15 K): -0.1837 kcal/mol
- ΔdisG, dissolution Gibbs free energy ([3]; PEG-200, 303.15 K): -0.1807 kcal/mol
- ΔdisG, dissolution Gibbs free energy ([3]; PEG-200, 308.15 K): -0.1777 kcal/mol
- ΔdisG, dissolution Gibbs free energy ([3]; PEG-200, 313.15 K): -0.1747 kcal/mol
- ΔdisG, dissolution Gibbs free energy ([3]; PEG-200, 318.15 K): -0.1717 kcal/mol
- ΔdisG, dissolution Gibbs free energy ([3]; PEG-200, 323.15 K): -0.1687 kcal/mol
- ΔdisG, dissolution Gibbs free energy ([3]; PEG-400, 298.15 K): -0.50012 kcal/mol
- ΔdisG, dissolution Gibbs free energy ([3]; PEG-400, 303.15 K): -0.50024 kcal/mol
- ΔdisG, dissolution Gibbs free energy ([3]; PEG-400, 308.15 K): -0.50038 kcal/mol
- ΔdisG, dissolution Gibbs free energy ([3]; PEG-400, 313.15 K): -0.50048 kcal/mol
- ΔdisG, dissolution Gibbs free energy ([3]; PEG-400, 318.15 K): -0.50067 kcal/mol
- ΔdisG, dissolution Gibbs free energy ([3]; PEG-400, 323.15 K): -0.50079 kcal/mol
- ΔdisG, dissolution Gibbs free energy ([3]; Water, 298.15 K): 0.1407 kcal/mol
- ΔdisG, dissolution Gibbs free energy ([3]; Water, 303.15 K): 0.1507 kcal/mol
- ΔdisG, dissolution Gibbs free energy ([3]; Water, 308.15 K): 0.1608 kcal/mol
- ΔdisG, dissolution Gibbs free energy ([3]; Water, 313.15 K): 0.1709 kcal/mol
- ΔdisG, dissolution Gibbs free energy ([3]; Water, 318.15 K): 0.181 kcal/mol
- ΔdisG, dissolution Gibbs free energy ([3]; Water, 323.15 K): 0.1911 kcal/mol
- lethal concentration in snails (snails): 0.3 mg/L

Structure (SMILES): O=C(Nc1ccc([N+](=O)[O-])cc1Cl)c1cc(Cl)ccc1O [NCL-MeOH]
- water solubility [1]: 16.261 ± 0.082 µg/mL (≈ 49.7 µM)

Structure (SMILES): C[S+](C)[O-] [dimethyl sulfoxide]
- log P [4]: −1.35

Structure (SMILES): O=C(Nc1ccc([N+](=O)[O-])cc1Cl)c1cc(Cl)ccc1O [NCL-DMSO]
- water solubility [1]: 18.082 ± 0.045 µg/mL (≈ 55.3 µM)

Structure (SMILES): CO [methanol]
- log P [4]: −0.69
